From ChEMBL document CHEMBL4823328, “Structure-Guided Design of d-Galactal Derivatives with High Affinity and Selectivity for the Galectin-8 N-Terminal Domain” (ACS Med Chem Lett, 2021)
The source made the active and inactive calls. No cut-off for these calls is given here.

Legend:
Galectin-8 = target: T1, Galectin-8 (Homo sapiens, UniProt O00214); assay: Binding affinity to human galectin-8 C terminal domain assessed as dissociation constant by competitive fluorescence polarization assay
T1 sequence (O00214 whole entry): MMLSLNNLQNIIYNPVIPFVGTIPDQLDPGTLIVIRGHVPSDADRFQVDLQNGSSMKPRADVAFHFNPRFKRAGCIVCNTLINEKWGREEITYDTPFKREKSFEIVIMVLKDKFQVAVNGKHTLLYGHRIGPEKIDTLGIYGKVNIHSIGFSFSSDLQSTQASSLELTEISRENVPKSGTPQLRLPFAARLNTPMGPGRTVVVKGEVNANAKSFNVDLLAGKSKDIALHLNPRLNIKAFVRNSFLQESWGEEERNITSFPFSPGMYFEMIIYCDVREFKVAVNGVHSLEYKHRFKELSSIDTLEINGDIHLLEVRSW

Homo sapiens [1] = species on record: Homo sapiens; assay: Selectivity for human galectin-8N over human galectin-3
Homo sapiens [2] = species on record: Homo sapiens; assay: Selectivity for human galectin-8N over human galectin-2
Homo sapiens [3] = species on record: Homo sapiens; assay: Selectivity for human galectin-8N over human galectin-1
K562 = assay: Cytotoxicity against human K562 cells assessed as cell viability at 1 to 100 uM measured after 24 hrs by MTS assay; format: functional, cell-based; details: dose 1-100 µM
Procedure, shortened: (§1)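 MTS viability assay on human PBMCs and on the K562 and MDA-MB-231 cancer lines. The cancer lines were exposed to 1–100 μM compound, and PBMCs to concentrations up to 100 μM. Read-out was the MTS tetrazolium reduction signal.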

MDA-MB-231 = assay: Cytotoxicity against human MDA-MB-231 cells assessed as cell viability at 1 to 100 uM measured after 24 hrs by MTS assay; format: functional, cell-based; details: dose 1-100 µM; procedure, shortened: as §1
[4] = Cytotoxicity against human PBMC cells assessed as cell viability upto 100 uM measured after 24 hrs by MTS assay; format: cell-based; procedure, shortened: as §1
[5] = target: Galectin-1 (Homo sapiens) (UniProt P09382); assay: Binding affinity to human galectin-1 assessed as dissociation constant measured up to 1500 uM by competitive fluorescence polarization assay; details: dose microM <=1500
Sequence of Galectin-1 (Homo sapiens) (P09382 whole entry): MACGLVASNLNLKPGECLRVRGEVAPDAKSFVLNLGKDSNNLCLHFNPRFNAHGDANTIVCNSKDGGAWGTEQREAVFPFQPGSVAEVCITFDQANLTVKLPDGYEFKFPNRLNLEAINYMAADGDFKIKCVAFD

Galectin-7 [6] = target: T2, Galectin-7 (Homo sapiens, UniProt P47929); assay: Binding affinity to human galectin-7 assessed as dissociation constant measured up to 1500 uM by competitive fluorescence polarization assay; details: dose microM <=1500
T2 sequence (P47929 whole entry, the tested form may be a part): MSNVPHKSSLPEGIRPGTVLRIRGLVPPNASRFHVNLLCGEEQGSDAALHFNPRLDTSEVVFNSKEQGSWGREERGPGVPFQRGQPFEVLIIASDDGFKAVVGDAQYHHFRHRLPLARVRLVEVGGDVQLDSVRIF

Galectin-9 [7] = target: T3, Galectin-9 (Homo sapiens, UniProt O00182); assay: Binding affinity to human galectin-9 N terminal domain assessed as dissociation constant measured up to 1500 uM by competitive fluorescence polarization assay; details: dose microM <=1500
T3 sequence (O00182 whole entry, the tested form may be a part): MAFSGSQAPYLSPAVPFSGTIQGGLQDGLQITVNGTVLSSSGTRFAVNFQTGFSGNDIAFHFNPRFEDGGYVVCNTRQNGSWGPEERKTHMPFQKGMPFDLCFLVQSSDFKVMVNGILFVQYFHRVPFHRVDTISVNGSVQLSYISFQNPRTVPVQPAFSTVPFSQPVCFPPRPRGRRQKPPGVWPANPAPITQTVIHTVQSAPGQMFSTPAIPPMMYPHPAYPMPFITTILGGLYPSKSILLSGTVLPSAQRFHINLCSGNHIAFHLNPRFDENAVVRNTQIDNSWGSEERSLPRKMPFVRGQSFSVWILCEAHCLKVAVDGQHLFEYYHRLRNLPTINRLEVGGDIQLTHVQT

Homo sapiens [8] = species on record: Homo sapiens; assay: Selectivity for human galectin-8N over human galectin-4 N terminal domain
Homo sapiens [9] = species on record: Homo sapiens; assay: Selectivity for human galectin-8N over human galectin-4 C terminal domain
Homo sapiens [10] = species on record: Homo sapiens; assay: Selectivity for human galectin-8N over human galectin-8 C terminal domain
Homo sapiens [11] = species on record: Homo sapiens; assay: Selectivity for human galectin-8N over human galectin-9 N terminal domain
Homo sapiens [12] = species on record: Homo sapiens; assay: Selectivity for human galectin-8N over human galectin-9 C terminal domain
Galectin-7 [13] = target: T2, Galectin-7; assay: Binding affinity to human galectin-7 assessed as dissociation constant by competitive fluorescence polarization assay
[14] = target: T4, Galectin-8 (Homo sapiens) (UniProt O00214); assay: Antagonist activity at galactin-8 in human MDA-MB-231 cells assessed as reduction in IL-6 secretion at 10 uM measured after 24 hrs by flow cytometry relative to control; format: cell-based; parameters: scale not given: the % may be the effect or the level left
T4 sequence (whole entry): T1 sequence (O00214 whole entry)
Procedure, shortened: (§2)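 MDA-MB-231 cells, which express galectin-8 endogenously, were incubated with the compounds at 10 or 100 μM. Secreted IL-6 and IL-8 were quantified in pg/mL and compared with untreated cells. Values are means ± SEM from three independent experiments, with significance tested against untreated controls. Cell viability at the same concentrations was checked separately by MTS assay.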

[15] = target: T4, Galectin-8 (Homo sapiens); assay: Antagonist activity at galactin-8 in human MDA-MB-231 cells assessed as reduction in IL-6 secretion at 100 uM measured after 24 hrs by flow cytometry relative to control; format: cell-based; parameters: scale not given: the % may be the effect or the level left; procedure, shortened: as §2
[16] = target: T4, Galectin-8 (Homo sapiens); assay: Antagonist activity at galactin-8 in human MDA-MB-231 cells assessed as reduction in IL-8 secretion at 100 uM measured after 24 hrs by flow cytometry relative to control; format: cell-based; parameters: scale not given: the % may be the effect or the level left; procedure, shortened: as §2
Galectin-2 = target: T5, Galectin-2 (Homo sapiens, UniProt P05162); assay: Binding affinity to human galectin-2 assessed as dissociation constant by competitive fluorescence polarization assay
T5 sequence (P05162 whole entry): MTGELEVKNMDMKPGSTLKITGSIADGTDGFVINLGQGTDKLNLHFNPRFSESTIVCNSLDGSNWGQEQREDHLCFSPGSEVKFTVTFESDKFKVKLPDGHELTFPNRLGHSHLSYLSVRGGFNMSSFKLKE

Galectin-4 [17] = target: T6, Galectin-4 (Homo sapiens, UniProt P56470); assay: Binding affinity to human galectin-4 N terminal domain assessed as dissociation constant by competitive fluorescence polarization assay
T6 sequence (P56470 whole entry): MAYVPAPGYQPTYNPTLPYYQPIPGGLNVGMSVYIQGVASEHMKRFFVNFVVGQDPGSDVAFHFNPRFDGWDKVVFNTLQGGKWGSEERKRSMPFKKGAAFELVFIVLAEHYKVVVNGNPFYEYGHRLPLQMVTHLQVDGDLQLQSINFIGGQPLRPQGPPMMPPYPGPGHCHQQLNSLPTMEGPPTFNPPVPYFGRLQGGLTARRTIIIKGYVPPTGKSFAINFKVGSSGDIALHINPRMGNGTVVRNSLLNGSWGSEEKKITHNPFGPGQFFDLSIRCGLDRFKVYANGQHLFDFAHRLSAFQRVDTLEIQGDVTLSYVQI

Galectin-4 [18] = target: T6, Galectin-4; assay: Binding affinity to human galectin-4 C terminal domain assessed as dissociation constant by competitive fluorescence polarization assay
Galectin-9 [19] = target: T3, Galectin-9; assay: Binding affinity to human galectin-9 N terminal domain assessed as dissociation constant by competitive fluorescence polarization assay
Galectin-9 [20] = target: T3, Galectin-9; assay: Binding affinity to human galectin-9 C terminal domain assessed as dissociation constant by competitive fluorescence polarization assay
Galectin-9 [21] = target: T3, Galectin-9; assay: Binding affinity to human galectin-9 C terminal domain assessed as dissociation constant measured up to 1500 uM by competitive fluorescence polarization assay; details: dose microM <=1500
[22] = target: T7, Galectin-2 (Homo sapiens) (UniProt P05162); assay: Binding affinity to human galectin-2 assessed as dissociation constant measured up to 1500 uM by competitive fluorescence polarization assay; details: dose microM <=1500
T7 sequence (whole entry): T5 sequence (P05162 whole entry)

[23] = target: T4, Galectin-8 (Homo sapiens); assay: Binding affinity to human galectin-8 C terminal domain assessed as dissociation constant measured up to 1500 uM by competitive fluorescence polarization assay; details: dose microM <=1500
[24] = target: T8, Galectin-4 (Homo sapiens) (UniProt P56470); assay: Binding affinity to human galectin-4 N terminal domain assessed as dissociation constant measured up to 1500 uM by competitive fluorescence polarization assay; details: dose microM <=1500
T8 sequence (whole entry): T6 sequence (P56470 whole entry)

Row | SMILES | Selectivity ratio (Homo sapiens [1]) | Selectivity ratio (Homo sapiens [2]) | Selectivity ratio (Homo sapiens [3]) | Activity (Galectin-9 [7]) | Selectivity ratio (Homo sapiens [8]) | Selectivity ratio (Homo sapiens [9]) | Selectivity ratio (Homo sapiens [10]) | Selectivity ratio (Homo sapiens [11]) | Selectivity ratio (Homo sapiens [12]) | Kd (Galectin-7 [13]) | Kd (Galectin-2) | Activity (Galectin-9 [21]) | further results
1 | O=C(O)c1ccc2nc(CO[C@@H]3C=CO[C@H](CO)[C@@H]3O)[nH]c2c1 | > 2 | > 2 | > 2 | inactive | > 2 | > 2 | > 2 | > 2 | > 2 | – | – | – | Kd (Galectin-8): Not Active; Activity (K562): inactive; Activity (MDA-MB-231): inactive; Activity [4]: Non-Toxic; Activity [5]: inactive; Activity (Galectin-7 [6]): inactive
2 | CO[C@@H]1O[C@H](CO)[C@H](O)[C@H](O)[C@H]1O | – | – | – | – | – | – | – | – | – | Not Active | – | – | –
3 | Cn1c(CO[C@@H]2[C@@H](O)[C@@H](Sc3ccc(Cl)c(Cl)c3)O[C@H](CO)[C@@H]2O)nc2ccc(C(=O)O)cc21 | – | – | – | – | – | – | – | – | – | – | – | – | Activity (K562): inactive; Activity (MDA-MB-231): inactive; Activity [4]: Non-Toxic; Activity [14]: 15%; Activity [15]: 65%; Activity [16]: 55%
4 | CCOC(=O)c1ccc2c(c1)nc(CO[C@@H]1C=CO[C@H](CO)[C@@H]1O)n2C | 0.99 | – | 1.2 | – | – | – | > 2 | – | – | Not Active | Not Active | – | Kd (Galectin-4 [17]): Not Active; Kd (Galectin-4 [18]): Not Active; Kd (Galectin-9 [19]): Not Active; Kd (Galectin-9 [20]): Not Active
5 | OC[C@H]1OC=C[C@@H](O)[C@H]1O | > 2 | – | 1.2 | inactive | 1.8 | > 2 | > 2 | > 2 | > 2 | Not Active | Not Active | – | –
6 | Cn1c(CO[C@@H]2C=CO[C@H](CO)[C@@H]2O)nc2ccc(C(=O)O)cc21 | – | > 2 | – | – | > 2 | > 2 | > 2 | > 2 | > 2 | – | – | inactive | Activity (K562): inactive; Activity (MDA-MB-231): inactive; Activity [4]: Non-Toxic; Activity [15]: 65%; Activity [16]: 55%; Activity (Galectin-7 [6]): inactive
7 | OC[C@H]1Oc2cc(Cc3ccc(F)cc3)cc3c2[C@@H](OC3)[C@H]1O | > 2 | – | > 2 | – | > 2 | > 2 | – | > 2 | > 2 | Not Active | Not Active | – | Kd (Galectin-4 [18]; read-out: Kd): > 3 mM; Kd (Galectin-8): Not Active
8 | Cn1c(CO[C@@H]2C=CO[C@H](CO)[C@@H]2O)nc2cc(C(=O)O)ccc21 | 0.95 | – | 1.4 | inactive | > 2 | > 2 | > 2 | > 2 | > 2 | Not Active | Not Active | inactive | –

Further lines, with some results ahead:

Row | Selectivity ratio (Homo sapiens [1]) | Selectivity ratio (Homo sapiens [2]) | Selectivity ratio (Homo sapiens [3]) | Activity (Galectin-9 [7]) | Selectivity ratio (Homo sapiens [8]) | Selectivity ratio (Homo sapiens [9]) | Selectivity ratio (Homo sapiens [10]) | Selectivity ratio (Homo sapiens [11]) | Selectivity ratio (Homo sapiens [12]) | Kd (Galectin-7 [13]) | Kd (Galectin-2) | Activity (Galectin-9 [21]) | SMILES | further results
9 | > 2 | > 2 | > 2 | – | > 2 | > 2 | > 2 | > 2 | > 2 | Not Active | – | inactive | COC(=O)c1ccc2ccc(CO[C@@H]3C=CO[C@H](CO)[C@@H]3O)nc2c1 | Activity [5]: inactive; Activity [22]: inactive; Activity [23]: inactive
10 | > 2 | > 2 | > 2 | – | > 2 | > 2 | > 2 | > 2 | > 2 | – | – | inactive | O=C(O)c1ccc2ccc(CO[C@@H]3C=CO[C@H](CO)[C@@H]3O)nc2c1 | Activity [24]: inactive; Activity (Galectin-7 [6]): inactive
11 | > 2 | – | > 2 | inactive | > 2 | > 2 | > 2 | > 2 | > 2 | Not Active | Not Active | inactive | COC(=O)c1ccc2nc(CO[C@@H]3C=CO[C@H](CO)[C@@H]3O)[nH]c2c1 | Activity [5]: inactive
12 | > 2 | – | > 2 | inactive | > 2 | > 2 | > 2 | > 2 | – | Not Active | Not Active | – | COC(=O)c1ccc2nc(CO[C@@H]3C=CO[C@H](CO)[C@@H]3O)n(C)c2c1 | Kd (Galectin-9 [20]): Not Active
